Test results as given in ChEMBL document CHEMBL4261642, “Design, synthesis, and ex vivo evaluation of a selective inhibitor for retinaldehyde dehydrogenase enzymes” (Bioorg Med Chem, 2018).

How the values were obtained:
[1] = target: T1, Retinal dehydrogenase 2 (Gallus gallus) (UniProt O93344); assay: Inhibition of N-terminal His6-tagged recombinant chick RALDH2 expressed in Escherichia coli BL21(DE3) cells at 250 nM using RAL as substrate assessed as remaining activity preincubated for 10 mins followed by all-trans-retinaldehyde and substrate addition measured after 30 mins in presence of NAD+ by fluorescence assay
T1 sequence (whole entry): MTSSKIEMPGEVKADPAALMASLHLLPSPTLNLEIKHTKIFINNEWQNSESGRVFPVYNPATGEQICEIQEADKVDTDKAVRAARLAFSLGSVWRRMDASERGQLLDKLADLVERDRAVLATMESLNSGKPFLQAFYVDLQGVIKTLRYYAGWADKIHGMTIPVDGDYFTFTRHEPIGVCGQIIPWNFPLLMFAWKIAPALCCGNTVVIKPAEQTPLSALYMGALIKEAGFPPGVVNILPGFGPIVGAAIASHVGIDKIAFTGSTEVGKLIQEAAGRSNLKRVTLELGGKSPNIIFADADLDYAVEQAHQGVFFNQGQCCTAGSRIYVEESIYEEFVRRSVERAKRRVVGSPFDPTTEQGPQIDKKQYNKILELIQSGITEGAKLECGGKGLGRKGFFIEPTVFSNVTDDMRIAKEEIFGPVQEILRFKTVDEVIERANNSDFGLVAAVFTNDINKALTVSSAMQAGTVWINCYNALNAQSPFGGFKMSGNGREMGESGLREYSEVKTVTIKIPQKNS
Procedure, shortened: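 Chick RALDH2 (91 nM) pre-incubated with 250 nM inhibitor for 0–80 min at 37°C, alone or with 250 μM retinaldehyde or 250 μM NAD+. Reaction then started with the missing substrate and/or cofactor (250 μM retinaldehyde, 4 mM NAD), 30 min at 37°C. Fluorimetric NADH; % activity remaining. Triplicates.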

[2] = Inhibition of N-terminal His6-tagged recombinant chick RALDH3 expressed in Escherichia coli BL21(DE3) cells using RAL as substrate measured after 30 mins in presence of NADH by Morrison's plot analysis; design: species or system Gallus gallus
Procedure, shortened: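 Ki obtained by fitting the Morrison tight-binding equation to the 20-min pre-incubation retinaldehyde/NADH fluorescence inhibition data. Inputs were enzyme concentration (RALDH1 0.358, RALDH2 0.091, RALDH3 0.355, hRALDH2 0.176 μM), substrate concentration and Km. Triplicates from 3–5 independent experiments.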

[3] = Inhibition of N-terminal His6-tagged recombinant chick RALDH3 expressed in Escherichia coli BL21(DE3) cells using RAL as substrate preincubated for 20 mins followed by substrate addition and measured after 30 mins in presence of NADH by fluorescence assay; design: species or system Gallus gallus
Procedure, shortened: (§1)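 Purified His-tagged recombinant enzyme in dialysis buffer with 2 mM DTT. Amounts were chick RALDH1 2 μg (0.358 μM), chick RALDH2 0.5 μg (0.091 μM), chick RALDH3 2 μg (0.355 μM) and human RALDH2 1 μg (0.176 μM). Enzyme pre-incubated 20 min at 37°C with 0–10 μM inhibitor in DMSO. Reaction started with final 4 mM NAD+ in pyrophosphate pH 8.2 buffer plus 250 μM retinaldehyde, 30 min at 37°C. NADH read fluorimetrically (Ex/Em 540/590) against a standard curve. Triplicates, 3–5 experiments.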

[4] = target: T1, Retinal dehydrogenase 2 (Gallus gallus); assay: Inhibition of chick RALDH2 expressed in doxycycline-inducible HEK293 cells assessed as inhibition of ATRA synthesis at 0.5 uM after 24 hrs in presence of […]
[5] = target: T2, Aldehyde dehydrogenase 1A1 (Gallus gallus, UniProt P27463); assay: Inhibition of N-terminal His6-tagged recombinant chick RALDH1 expressed in Escherichia coli BL21(DE3) cells using RAL as substrate preincubated for 20 mins followed by substrate addition and measured after 30 mins in presence of NADH by fluorescence assay; procedure, shortened: as §1
T2 sequence (P27463 whole entry): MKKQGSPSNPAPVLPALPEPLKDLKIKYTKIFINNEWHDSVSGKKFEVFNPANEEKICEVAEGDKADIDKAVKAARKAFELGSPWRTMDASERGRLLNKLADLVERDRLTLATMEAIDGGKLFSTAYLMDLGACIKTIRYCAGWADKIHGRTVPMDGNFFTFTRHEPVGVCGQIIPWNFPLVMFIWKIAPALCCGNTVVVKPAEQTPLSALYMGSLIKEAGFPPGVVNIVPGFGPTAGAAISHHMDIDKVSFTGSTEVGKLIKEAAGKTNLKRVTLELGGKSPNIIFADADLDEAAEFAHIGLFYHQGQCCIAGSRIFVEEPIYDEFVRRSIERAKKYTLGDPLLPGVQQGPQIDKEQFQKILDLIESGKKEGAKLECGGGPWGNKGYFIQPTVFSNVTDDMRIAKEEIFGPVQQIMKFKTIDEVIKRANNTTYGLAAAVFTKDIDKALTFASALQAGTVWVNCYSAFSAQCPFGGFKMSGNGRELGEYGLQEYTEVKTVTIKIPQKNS

[6] = species on record: Gallus gallus; assay: (§2) Inhibition of N-terminal His6-tagged recombinant chick RALDH3 expressed in Escherichia coli BL21(DE3) cells at 500 nM using RAL as substrate assessed as Vmax preincubated for 20 mins followed by substrate addition and measured after 30 mins in presence of NADH by fluorescence assay (reference value: 107.3 +/- 15.97 pmol/microM/min)
[7] = target: T1, Retinal dehydrogenase 2 (Gallus gallus); assay: Inhibition of N-terminal His6-tagged recombinant chick RALDH2 expressed in Escherichia coli BL21(DE3) cells up to 500 nM using RAL as substrate assessed as Kinact/Ki ratio preincubated up to 40 mins followed by substrate addition and measured after 30 mins in presence of NADH by fluorescence assay
Procedure, shortened: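 Chick RALDH2 pre-incubated 10, 20 and 40 min with 0–500 nM inhibitor, then assayed with retinaldehyde/NAD+ by fluorimetric NADH. kobs taken from linear regression of log % activity remaining versus pre-incubation time. KI and kinact obtained by nonlinear regression of kobs versus inhibitor concentration.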

[8] = test system: HEK293; assay: Cytotoxicity against doxycycline-inducible chicken RALDH2 expressing HEK293 cells by measuring DNA content after 24 hrs in presence of proteinase K by Pico-green dye-based fluorescence assay; assay type: functional, cell-based; details: Homo sapiens, HEK293, 24 h
Procedure, shortened: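 Doxycycline-induced (Dox)RALDH2-eGFP HEK293 cells treated with compound in low-serum DMEM. Homogenate aliquots taken before ultracentrifugation were digested with proteinase K (0.05% w/v in 10 mM EDTA, 0.1 M sodium phosphate pH 6.5) at 60°C overnight. DNA measured by PicoGreen fluorescence. Toxicity curves span 0.01–50 μM over 24 h. Two experiments, n = 5 per concentration.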

[9] = species on record: Gallus gallus; assay: as §2, with “100” for “500”
[10] = target: T1, Retinal dehydrogenase 2 (Gallus gallus); assay: Inhibition of N-terminal His6-tagged recombinant chick RALDH2 expressed in Escherichia coli BL21(DE3) cells at 50 nM using RAL as substrate assessed as remaining activity preincubated for 20 mins followed by compound washout by ultrafiltration and subsequent addition of substrate and measured after 30 mins in presence of NADH by fluorescence assay (reference value: 100.0 +/- 11.57%)
Procedure, shortened: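 Chick RALDH2 (91 nM) pre-incubated 20 min with 0–50 nM inhibitor. Unbound inhibitor removed by ultrafiltration before adding 250 μM retinaldehyde and 4 mM NAD+, 30 min at 37°C. NADH measured fluorimetrically. Activity expressed as % of vehicle. Triplicates; one-way ANOVA with Bonferroni test.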

For `CC1=C(/C=C/C(C)=C/C=C/C(C)=C/C(=O)C(Cl)Cl)C(C)(C)CCC1`, the Activity [1] was 30.4%, the Ki [2] was 0.00674 µM and the IC50 [3] was 0.161 µM. For the same compound, the inhibition [4] was 47%, the IC50 [5] was 0.435 µM and the Vmax [6] was 21.6 pmol/µM/min. The Ratio [7] was 124000 M⁻¹ min⁻¹, the IC50 [8] was 2.94 µM and the Vmax [9] was 68.4 pmol/µM/min. It also gave an Activity [10] of 23%.
